Results taken from ChEMBL document CHEMBL3124817, “Design and synthesis of thiazole derivatives as potent FabH inhibitors with antibacterial activity” (Eur J Med Chem, 2014).
≈ marks a conversion by molar mass, not a printed value.

Columns and labels:
Pseudomonas aeruginosa = assay: Antibacterial activity against Pseudomonas aeruginosa ATCC 13525 after 24 hrs by MTT assay; type: functional; settings: ATCC 13525, 24 h
Procedure, shortened: (§1)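 Broth microdilution in sterile liquid MH medium; compounds from 1 mg/mL DMSO stock, serially diluted. Inoculum about 10^5 cfu/mL, 37 °C for 24 h. MIC read visually, then MTT (2 mg/mL in PBS pH 7.4) added for 4–5 h at room temperature. Dye extracted with acidified isopropanol for 12 h, OD at 550 nm.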

[1] = Inhibition of Escherichia coli N-terminal His-tagged FabH expressed in Escherichia coli BL21(DE3) using holo-acyl carrier protein as substrate preincubated for 1 min followed by acetyl-CoA addition measured after 25 mins by liquid scintillation counting analysis
Procedure, shortened: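 His-tagged FabH purified by Ni–NTA. Reaction: 1 nM FabH, […], 20 mM sodium phosphate pH 7.0, 0.5 mM DTT, 0.25 mM MgCl₂, 1 min preincubation. Started with 25 μM acetyl-CoA plus 0.75 μCi [³H]acetyl-CoA for 25 min. Stopped with cold TCA, protein pellet counted by liquid scintillation. Inhibitors from DMSO stock, final DMSO ≤2%; IC50 determined.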

[2] = Cytotoxicity against human macrophages after 24 hrs by MTT assay; type: cell-based, Macrophage
Procedure, shortened: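 Human macrophages in DMEM with 10% FBS and antimycotic, 1.8×10^4 cells/well. Compounds at 160, 40, 10, 2.5, 0.25 μg/mL in 10% DMSO, 24 h at 37 °C under 5% CO₂. Then MTT for 4 h, formazan dissolved in DMSO, absorbance difference 570/630 nm as viability. CC50 by curve fitting; untreated cells as negative control.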

Escherichia coli = assay: Antibacterial activity against Escherichia coli ATCC 35218 after 24 hrs by MTT assay; type: functional; settings: ATCC 35218, 24 h; procedure, shortened: as §1
Bacillus spizizenii = assay: Antibacterial activity against Bacillus subtilis ATCC 6633 after 24 hrs by MTT assay; type: functional; settings: ATCC 6633, 24 h; procedure, shortened: as §1
Staphylococcus aureus = assay: Antibacterial activity against Staphylococcus aureus ATCC 6538 after 24 hrs by MTT assay; type: functional; settings: ATCC 6538, 24 h; procedure, shortened: as §1

SMILES | MIC (Pseudomonas aeruginosa) | IC50 [1] | pIC50 [1] | MIC (Escherichia coli) | MIC (Bacillus spizizenii) | MIC (Staphylococcus aureus) | CC50 at 24 h [2]
COc1cccc(CC(=O)Nc2nc(-c3ccccc3)cs2)c1 | 25 µg/mL (≈ 77.1 µM) | – | – | – | – | – | –
O=C(Cc1ccc(Cl)cc1)Nc1nc(-c2ccccc2)cs1 | – | 41.8 µM | 4.38 | – | – | – | 357 µM
O=C(Cc1ccc(F)cc1)Nc1nc(-c2ccccc2)cs1 | – | 38.4 µM | 4.42 | – | – | – | 318 µM
O=C(Nc1nc(-c2ccccc2)cs1)c1ccccc1 | – | > 100 µM | – | – | – | – | –
CCOc1cccc(CC(=O)Nc2nc(-c3ccc(Br)cc3)cs2)c1 | 25 µg/mL (≈ 59.9 µM) | – | – | 50 µg/mL (≈ 120 µM) | 50 µg/mL (≈ 120 µM) | > 100 µg/mL | –
O=C(Nc1nc(-c2ccc(Br)cc2)cs1)c1ccccc1 | – | > 100 µM | – | – | – | – | –
O=C(Cc1ccc(Cl)cc1)Nc1nc(-c2ccc(Br)cc2)cs1 | – | 34.7 µM | 4.46 | – | – | – | 286 µM
CCOc1cccc(CC(=O)Nc2nc(-c3ccccc3)cs2)c1 | 50 µg/mL (≈ 148 µM) | – | – | 50 µg/mL (≈ 148 µM) | > 100 µg/mL | > 100 µg/mL | –
O=C(Cc1ccc(Br)cc1)Nc1nc(-c2ccc(Br)cc2)cs1 | – | 48.1 µM | 4.32 | – | – | – | 315 µM

Continued by falling IC50 [1], values first:

MIC (Pseudomonas aeruginosa) | IC50 [1] | pIC50 [1] | MIC (Escherichia coli) | MIC (Bacillus spizizenii) | MIC (Staphylococcus aureus) | SMILES | CC50 at 24 h [2]
– | 29.3 µM | 4.53 | – | – | – | O=C(Cc1ccc(F)cc1)Nc1nc(-c2ccc(Br)cc2)cs1 | 264 µM
– | 26.9 µM | 4.57 | – | – | – | O=C(Cc1cccc(Br)c1)Nc1nc(-c2ccccc2)cs1 | 257 µM
– | 12.3 µM | 4.91 | – | – | – | O=C(Cc1cccc(Cl)c1)Nc1nc(-c2ccccc2)cs1 | 264 µM
12.5 µg/mL (≈ 30.7 µM) | 9.3 µM | 5.27 | 6.25 µg/mL (≈ 15.3 µM) | – | – | O=C(Cc1cccc(Cl)c1)Nc1nc(-c2ccc(Br)cc2)cs1 | 194 µM
3.13 µg/mL (≈ 7.76 µM) | 6.6 µM | 5.25 | 12.5 µg/mL (≈ 31 µM) | 6.25 µg/mL (≈ 15.5 µM) | 3.13 µg/mL (≈ 7.76 µM) | COc1cccc(CC(=O)Nc2nc(-c3ccc(Br)cc3)cs2)c1 | 192 µM
3.13 µg/mL (≈ 6.92 µM) | 5.8 µM | 5.01 | 1.56 µg/mL (≈ 3.45 µM) | 1.56 µg/mL (≈ 3.45 µM) | – | O=C(Cc1cccc(Br)c1)Nc1nc(-c2ccc(Br)cc2)cs1 | 220 µM
– | 4.9 µM | – | – | – | – | CC1(C)S[C@@H]2[C@H](NC(=O)Cc3ccccc3)C(=O)N2[C@H]1C(=O)O [PENICILLIN G] | 229 µM
